The source made the active and inactive calls. No cut-off for these calls is given here. Numbered stars: 1 amine (or outer) side, 2 acyl side, 3 side chain; on linkers, the order of the positions; unused ones are H or OH. Bridge positions count the residues as written; N and C are the ends. Square brackets hold non-standard residues; d marks the D form. Peptide text beside a SMILES is read from it. * marks the point of attachment. Phe(4-Cl) = N[C@@H](Cc1ccc(Cl)cc1)C(=O)O; Phe(4-Et) = CCc1ccc(C[C@H](N)C(=O)O)cc1; Phe(4-F) = N[C@@H](Cc1ccc(F)cc1)C(=O)O; Phe(4-Me) = Cc1ccc(C[C@H](N)C(=O)O)cc1; 2Thi = N[C@@H](Cc1cccs1)C(=O)O; X4 = N=C(N)NCCC[C@@H](CO)N*; X2 = N=C(N)NCCC[C@H](CO)N*; hCys = N[C@@H](CCS)C(=O)O; X1 = O=C(CCC[*:2])[*:1]; X3 = O=C(CC[*:2])[*:1]; Mpa = O=C(O)CCS
How the values were obtained:
[1] = Protein binding in rat plasma at 200 to 1000 ng/ml measured after 15 mins by UC-LC/MS/MS analysis; format: ADME, cell-free; settings: read-out: PPB (converted)
Outline: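 Peptide spiked into rat plasma to final 200-1000 ng/mL, incubated 15 min at 37 °C, ultracentrifuged at 773,000 xg for 30 min at 37 °C; middle-layer sample quantified by LC/MS/MS; binding (%) = (Ci − Cm)/Ci × 100; quadruplicate.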

[2] = molecular target: Vasopressin V2 receptor (Homo sapiens, UniProt P30518); assay: Agonist activity at recombinant human V2 receptor expressed in HEK293 cells measured after 5 hrs by cAMP response element driven luciferase reporter gene assay; format: functional, cell-based
Vasopressin V2 receptor, sequence (P30518 whole entry): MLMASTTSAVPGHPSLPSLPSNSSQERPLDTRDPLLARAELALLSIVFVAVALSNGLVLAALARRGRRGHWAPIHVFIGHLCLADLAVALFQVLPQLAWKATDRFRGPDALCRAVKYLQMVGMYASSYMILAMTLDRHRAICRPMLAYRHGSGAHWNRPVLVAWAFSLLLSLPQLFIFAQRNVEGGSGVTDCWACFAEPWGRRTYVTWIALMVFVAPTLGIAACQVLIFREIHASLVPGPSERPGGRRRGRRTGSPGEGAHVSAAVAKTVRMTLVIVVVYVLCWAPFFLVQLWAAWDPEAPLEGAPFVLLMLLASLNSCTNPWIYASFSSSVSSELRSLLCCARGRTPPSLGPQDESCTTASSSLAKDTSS

[3] = Clearance in Sprague-Dawley rat at 0.1 mg/kg, iv administered as cassette dose by LC-MS/MS analysis; format: ADME, organism-based; settings: in vivo
[4] = molecular target: Vasopressin V1a receptor (Homo sapiens, UniProt P37288); assay: Agonist activity at recombinant human V1a receptor expressed in HEK293 cells up to 1000 nM measured after 5 hrs by luciferase reporter gene assay; format: cell-based; settings: hek293, 5 h
Vasopressin V1a receptor, sequence (P37288 whole entry): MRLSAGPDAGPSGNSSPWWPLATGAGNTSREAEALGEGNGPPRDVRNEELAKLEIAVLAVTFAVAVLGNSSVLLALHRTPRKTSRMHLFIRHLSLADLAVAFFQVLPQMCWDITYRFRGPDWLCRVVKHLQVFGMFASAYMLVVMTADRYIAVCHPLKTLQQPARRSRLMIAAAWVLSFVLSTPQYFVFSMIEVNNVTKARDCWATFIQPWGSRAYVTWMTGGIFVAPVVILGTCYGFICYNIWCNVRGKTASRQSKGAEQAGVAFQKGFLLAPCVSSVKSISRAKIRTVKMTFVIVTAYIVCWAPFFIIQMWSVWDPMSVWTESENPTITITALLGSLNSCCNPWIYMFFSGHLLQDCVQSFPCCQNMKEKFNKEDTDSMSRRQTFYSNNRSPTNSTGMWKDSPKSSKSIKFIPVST

[5] = Non-renal clearance in nephrectomized Sprague-Dawley rat at 0.1 mg/kg, iv administered as cassette dose by LC-MS/MS analysis; format: ADME, organism-based; settings: in vivo
[6] = molecular target: T1, Oxytocin receptor (Homo sapiens, UniProt P30559); assay: Agonist activity at human OTR stably expressed in CHOK1 cells by NFAT-luciferase reporter gene assay; format: cell-based
T1 sequence (P30559 whole entry): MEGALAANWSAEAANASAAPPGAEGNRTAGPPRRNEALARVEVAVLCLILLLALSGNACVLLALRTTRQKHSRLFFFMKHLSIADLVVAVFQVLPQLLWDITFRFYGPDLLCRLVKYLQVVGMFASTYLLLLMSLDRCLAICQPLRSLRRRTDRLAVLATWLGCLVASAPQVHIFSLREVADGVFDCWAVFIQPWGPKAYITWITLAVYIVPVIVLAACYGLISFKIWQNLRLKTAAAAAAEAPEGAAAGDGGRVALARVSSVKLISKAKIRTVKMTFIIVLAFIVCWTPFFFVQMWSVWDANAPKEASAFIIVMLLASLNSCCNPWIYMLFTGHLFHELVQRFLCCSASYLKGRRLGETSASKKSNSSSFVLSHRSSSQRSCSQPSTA

[7] = molecular target: T2, Oxytocin receptor (Homo sapiens) (UniProt P30559); assay: Agonist activity at human OTR stably expressed in CHOK1 cells up to 10000 nM by NFAT-luciferase reporter gene assay; format: cell-based
T2 sequence (whole entry): T1 sequence (P30559 whole entry)

[8] = molecular target: T2, Oxytocin receptor (Homo sapiens); assay: Agonist activity at human OTR stably expressed in CHOK1 cells by NFAT-luciferase reporter gene assay relative to control; format: cell-based

SMILES | fraction unbound at […] [1] | EC50 [2] [nM] | clearance [3] [mL/min/kg] | Activity [4] | CL [5] [%] | EC50 [6] [nM] | Activity [7] | Efficacy [8] [%]
CC(C)[C@@H]1NC(=O)[C@H](Cc2ccccc2)NC(=O)[C@H](Cc2ccc(O)cc2)NC(=O)CCSSC[C@@H](C(=O)N2CCC[C@H]2C(=O)N[C@H](CCCNC(=N)N)C(=O)NCC(N)=O)NC(=O)[C@H](CC(N)=O)NC1=O ([Mpa]YFVNCP[dR]G-NH2; disulfide 1-6) | 0.69 | 0.05 | 9.6 | Not Active | – | – | – | –
Cc1ccc(C[C@@H]2NC(=O)CCCSC[C@@H](C(=O)N3CCC[C@H]3C(=O)N[C@@H](CO)CCCNC(=N)N)NC(=O)[C@H](CC(N)=O)NC(=O)[C@H](C(C)C)NC(=O)[C@H](Cc3cccs3)NC2=O)cc1 ([Phe(4-Me)][2Thi]VNCP-X2; linker N-5 via X1) | 0.32 | – | 5.3 | Not Active | 30 | > 10000 | – | –
CC(C)[C@@H]1NC(=O)[C@H](Cc2cccs2)NC(=O)[C@H](Cc2ccc(Cl)cc2)NC(=O)CCCSC[C@@H](C(=O)N2CCC[C@H]2C(=O)N[C@@H](CO)CCCNC(=N)N)NC(=O)[C@H](CC(N)=O)NC1=O ([Phe(4-Cl)][2Thi]VNCP-X2; linker N-5 via X1) | 0.2 | – | 4 | Not Active | – | > 10000 | – | –
CC(C)[C@@H]1NC(=O)[C@H](Cc2cccs2)NC(=O)[C@H](Cc2ccc(Cl)cc2)NC(=O)CCSCC[C@@H](C(=O)N2CCC[C@H]2C(=O)N[C@@H](CO)CCCNC(=N)N)NC(=O)[C@H](CC(N)=O)NC1=O ([Phe(4-Cl)][2Thi]VN[hCys]P-X2; linker N-5 via X3) | 0.11 | – | 2.8 | Not Active | 66 | > 10000 | – | –
CCNC(=O)[C@@H](CCCNC(=N)N)NC(=O)[C@@H]1CSCN1C(=O)[C@@H]1CCSCCC(=O)N[C@@H](Cc2ccc(Cl)cc2)C(=O)N[C@@H](Cc2cccs2)C(=O)N[C@@H](C(C)C)C(=O)N[C@@H](CC(N)=O)C(=O)N1 | 0.08 | 0.11 | 11 | Not Active | – | – | inactive | –
CC(C)CNC(=O)[C@@H](CCCNC(=N)N)NC(=O)[C@@H]1C[C@@H](O)CN1C(=O)[C@@H]1CCSCCC(=O)N[C@@H](Cc2ccc(Cl)cc2)C(=O)N[C@@H](Cc2cccs2)C(=O)N[C@@H](C(C)C)C(=O)N[C@@H](CC(N)=O)C(=O)N1 | 0.08 | 0.2 | 5.9 | Not Active | – | – | inactive | –
CNC(=O)[C@@H](CCCNC(=N)N)NC(=O)[C@@H]1CCCN1C(=O)[C@@H]1CSCCCC(=O)N[C@@H](Cc2ccc(Cl)cc2)C(=O)N[C@@H](Cc2cccs2)C(=O)N[C@@H](C(C)C)C(=O)N[C@@H](CC(N)=O)C(=O)N1 | 0.18 | 0.27 | 9.1 | Not Active | – | – | inactive | –
CC(C)[C@@H]1NC(=O)[C@H](Cc2cccs2)NC(=O)[C@H](Cc2ccc(Cl)cc2)NC(=O)CCCSC[C@@H](C(=O)N2CCC[C@H]2C(=O)N[C@H](CO)CCCNC(=N)N)NC(=O)[C@H](CC(N)=O)NC1=O ([Phe(4-Cl)][2Thi]VNCP-X4; linker N-5 via X1) | 0.19 | – | 8.1 | Not Active | – | > 10000 | – | –
CCNC(=O)[C@@H](CCCNC(=N)N)NC(=O)[C@@H]1CCCN1C(=O)[C@@H]1CSSCCC(=O)N[C@@H](Cc2ccc(Cl)cc2)C(=O)N[C@@H](Cc2cccs2)C(=O)N[C@@H](C(C)C)C(=O)N[C@@H](CC(N)=O)C(=O)N1 | 0.12 | 0.32 | 11 | Not Active | 81 | – | inactive | –
CCc1ccc(C[C@@H]2NC(=O)CCCSC[C@@H](C(=O)N3CCC[C@H]3C(=O)N[C@@H](CO)CCCNC(=N)N)NC(=O)[C@H](CC(N)=O)NC(=O)[C@H](C(C)C)NC(=O)[C@H](Cc3cccs3)NC2=O)cc1 ([Phe(4-Et)][2Thi]VNCP-X2; linker N-5 via X1) | 0.16 | 0.35 | 9.4 | Not Active | 80 | > 10000 | – | –
CC(C)[C@@H]1NC(=O)[C@H](Cc2ccc(F)cc2)NC(=O)[C@H](Cc2ccc(Cl)cc2)NC(=O)CCCSC[C@@H](C(=O)N2CSC[C@H]2C(=O)N[C@H](CCCNC(=N)N)C(=O)NCCc2cccs2)NC(=O)[C@H](CC(N)=O)NC1=O | 0.04 | 0.3 | 27 | Not Active | 100 | – | inactive | –
CC(C)[C@@H]1NC(=O)[C@H](Cc2cccs2)NC(=O)[C@H](Cc2ccc(O)cc2)NC(=O)CCSCC[C@@H](C(=O)N2CCC[C@H]2C(=O)N[C@@H](CO)CCCNC(=N)N)NC(=O)[C@H](CC(N)=O)NC1=O (Y[2Thi]VN[hCys]P-X2; linker N-5 via X3) | 0.74 | 0.08 | 6.9 | Not Active | – | 160 | – | –
CC(C)[C@@H]1NC(=O)[C@H](Cc2cccs2)NC(=O)[C@H](Cc2ccc(O)cc2)NC(=O)CCCSC[C@@H](C(=O)N2CCC[C@H]2C(=O)N[C@H](CCCNC(=N)N)C(=O)NCc2ccccc2)NC(=O)[C@H](CC(N)=O)NC1=O | 0.55 | 0.26 | 14 | Not Active | 71 | – | inactive | –
CCNC(=O)[C@@H](CCCNC(=N)N)NC(=O)[C@@H]1C[C@@H](O)CN1C(=O)[C@@H]1CSCCCC(=O)N[C@@H](Cc2ccc(Cl)cc2)C(=O)N[C@@H](Cc2ccccc2)C(=O)N[C@@H](C(C)C)C(=O)N[C@@H](CC(N)=O)C(=O)N1 | 0.09 | 0.29 | 3.3 | Not Active | – | – | inactive | –
CC(C)[C@@H]1NC(=O)[C@H](Cc2cccs2)NC(=O)[C@H](Cc2ccc(Cl)cc2)NC(=O)CCCSC[C@@H](C(=O)N2CSC[C@H]2C(=O)N[C@H](CCCNC(=N)N)C(=O)NCc2ccccc2)NC(=O)[C@H](CC(N)=O)NC1=O | 0.09 | – | 38 | Not Active | 100 | 140 | – | 32
CC(C)[C@@H]1NC(=O)[C@H](Cc2ccc(F)cc2)NC(=O)[C@H](Cc2ccc(Cl)cc2)NC(=O)CCCSC[C@@H](C(=O)N2CCC[C@H]2C(=O)N[C@@H](CO)CCCNC(=N)N)NC(=O)[C@H](CC(N)=O)NC1=O ([Phe(4-Cl)][Phe(4-F)]VNCP-X2; linker N-5 via X1) | 0.07 | – | 3.8 | Not Active | – | > 10000 | – | –
CCNC(=O)[C@@H](CCCNC(=N)N)NC(=O)[C@@H]1CCCN1C(=O)[C@@H]1CCSCCC(=O)N[C@@H](Cc2ccc(Cl)cc2)C(=O)N[C@@H](Cc2cccs2)C(=O)N[C@@H](C(C)C)C(=O)N[C@@H](CC(N)=O)C(=O)N1 | 0.1 | 0.19 | 5.3 | Not Active | 67 | – | inactive | –
CC(C)[C@@H]1NC(=O)[C@H](Cc2cccs2)NC(=O)[C@H](Cc2ccc(O)cc2)NC(=O)CCCSC[C@@H](C(=O)N2CCC[C@H]2C(=O)N[C@H](CO)CCCNC(=N)N)NC(=O)[C@H](CC(N)=O)NC1=O (Y[2Thi]VNCP-X4; linker N-5 via X1) | 0.85 | 0.1 | 8.1 | Not Active | – | 230 | – | –
CC(C)[C@@H]1NC(=O)[C@H](Cc2cccs2)NC(=O)[C@H](Cc2ccc(Cl)cc2)NC(=O)CCCSC[C@@H](C(=O)N2CSC[C@H]2C(=O)N[C@H](CCCNC(=N)N)C(=O)NCCc2cccs2)NC(=O)[C@H](CC(N)=O)NC1=O | 0.07 | 0.17 | 34 | Not Active | 100 | – | inactive | –
CCCNC(=O)[C@@H](CCCNC(=N)N)NC(=O)[C@@H]1CSCN1C(=O)[C@@H]1CSCCCC(=O)N[C@@H](Cc2ccc(Cl)cc2)C(=O)N[C@@H](Cc2cccs2)C(=O)N[C@@H](C(C)C)C(=O)N[C@@H](CC(N)=O)C(=O)N1 | 0.17 | – | 31 | Not Active | 90 | – | inactive | –
CC(C)NC(=O)[C@@H](CCCNC(=N)N)NC(=O)[C@@H]1CCCN1C(=O)[C@@H]1CSCCCC(=O)N[C@@H](Cc2ccc(Cl)cc2)C(=O)N[C@@H](Cc2cccs2)C(=O)N[C@@H](C(C)C)C(=O)N[C@@H](CC(N)=O)C(=O)N1 | 0.15 | 0.45 | 15 | Not Active | 58 | – | inactive | –

From ChEMBL document CHEMBL4396873, “Discovery of Potent, Selective, and Short-Acting Peptidic V2 Receptor Agonists” (J Med Chem, 2019)
